Measurements published in ChEMBL document CHEMBL4400583, “Camporidines A and B: Antimetastatic and Anti-inflammatory Polyketide Alkaloids from a Gut Bacterium of Camponotus kiusiuensis” (J Nat Prod, 2019).
Converted amounts (≈) assume the structure as drawn. The source made the active and inactive calls. The calls are words filed in the database; no cut-off is given here.

What was measured:
MDA-MB-231 [1] = assay: Antiinvasive activity against human MDA-MB-231 cells at 20 uM after 48 hrs by crystal violet staining based microscopic method relative to control; assay type: functional
How it was run: (§1)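 Cell invasion assay with MDA-MB-231 human breast cancer cells exposed to 20 or 40 μM compound, sunitinib as positive control. Invasion decrease is relative to untreated control, given as mean ± SD of n = 3, with significance versus control.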

SK-HEP1 = assay: Antiproliferative activity against human SKHEP1 cells after 72 hrs by SRB assay; assay type: functional, cell-based
Klebsiella pneumoniae = assay: Antibacterial activity against Klebsiella pneumoniae; assay type: functional
MDA-MB-231 [2] = assay: Antimigratory activity against human MDA-MB-231 cells at 20 uM after 48 hrs by wound healing assay relative to control; assay type: functional
How it was run: (§2)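 Wound healing (scratch) assay on MDA-MB-231 human breast cancer cells, compound at 20 and 40 μM, sunitinib as positive control. Migration was expressed relative to untreated control as mean ± SD (n = 3), with significance versus control.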

MDA-MB-231 [3] = assay: Antiinvasive activity against human MDA-MB-231 cells at 40 uM after 48 hrs by crystal violet staining based microscopic method relative to control; assay type: functional; how it was run: as §1
Staphylococcus aureus = assay: Antibacterial activity against Staphylococcus aureus; assay type: functional
RAW264.7 [4] = assay: Antiinflammatory activity in mouse RAW264.7 cells assessed as inhibition of LPS-induced nitric oxide production preincubated for 1 hr followed by LPS addition and measured on next day by Griess reagent based assay; assay type: functional, cell-based
How it was run: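 Mouse macrophages treated with compound, then stimulated with LPS to induce nitric oxide production (iNOS assay). NO suppression was read against LPS-only cells and expressed as IC50. 2-Amino-5,6-dihydro-6-methyl-4H-1,3-thiazine (AMT) was the positive control.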

Aspergillus fumigatus = assay: Antifungal activity against Aspergillus fumigatus; assay type: functional
Enterococcus faecalis = assay: Antibacterial activity against Enterococcus faecalis; assay type: functional
A549 = assay: Antiproliferative activity against human A549 cells after 72 hrs by SRB assay; assay type: functional, cell-based
MCF-10A = assay: Antiproliferative activity against human MCF10A cells after 72 hrs by SRB assay; assay type: cell-based
MDA-MB-231 [5] = assay: Antiproliferative activity against human MDA-MB-231 cells after 72 hrs by SRB assay; assay type: functional, cell-based
Salmonella enterica = assay: Antibacterial activity against Salmonella enterica; assay type: functional
[6] = system: Trichophyton mentagrophytes; assay: Antifungal activity against Trichophyton mentagrophytes; assay type: functional
MDA-MB-231 [7] = assay: Antimigratory activity against human MDA-MB-231 cells at 40 uM after 48 hrs by wound healing assay relative to control; assay type: functional; how it was run: as §2
Trichophyton rubrum = assay: Antifungal activity against Trichophyton rubrum; assay type: functional
HCT-116 = assay: Antiproliferative activity against human HCT116 cells after 72 hrs by SRB assay; assay type: functional, cell-based
Homo sapiens = species: Homo sapiens; assay: Antiproliferative activity against human SNU538 cells after 72 hrs by SRB assay; assay type: functional, cell-based
Candida albicans = assay: Antifungal activity against Candida albicans; assay type: functional
Escherichia coli = assay: Antibacterial activity against Escherichia coli; assay type: functional
RAW264.7 [8] = assay: Cytotoxicity against LPS-induced mouse RAW264.7 cells assessed as reduction in cell viability up to 80 uM by MTT assay; assay type: cell-based
How it was run: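 Viability of mouse macrophages after co-exposure to LPS and compound, measured by MTT assay. This was run alongside the LPS-induced NO suppression assay to check for cytotoxicity.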

Enterococcus faecium = assay: Antibacterial activity against Enterococcus faecium; assay type: functional
MDA-MB-231 [9] = assay: Antimigratory activity against human MDA-MB-231 cells after 48 hrs by wound healing assay; assay type: functional, cell-based; how it was run: as §2

SMILES | Activity (MDA-MB-231 [1]) | Activity (SK-HEP1) | MIC (Klebsiella pneumoniae) [µM] | Activity (MDA-MB-231 [2]) | Activity (MDA-MB-231 [3]) | MIC (Staphylococcus aureus) [µM] | IC50 (RAW264.7 [4]) [µM] | MIC (Aspergillus fumigatus) [µM] | MIC (Enterococcus faecalis) [µM] | Activity (A549) | Activity (MCF-10A) | Activity (MDA-MB-231 [5]) | MIC (Salmonella enterica) [µM] | MIC [6] [µM] | Activity (MDA-MB-231 [7]) | MIC (Trichophyton rubrum) [µM] | Activity (HCT-116) | Activity (Homo sapiens) | MIC (Candida albicans) [µM] | MIC (Escherichia coli) [µM] | further results
CCCCCC[C@H]1CN(O)[C@H]2C=C/C(=C\C=C\C(=O)O)[C@]23O[C@H]13 | inactive | inactive | 64 (≈ 20.4 µg/mL) | inactive | inactive | 64 (≈ 20.4 µg/mL) | 83 | > 128 | 64 (≈ 20.4 µg/mL) | inactive | Non-Toxic | inactive | 64 (≈ 20.4 µg/mL) | > 128 | inactive | > 128 | inactive | inactive | > 128 | 64 (≈ 20.4 µg/mL) | Activity (RAW264.7 [8]): Non-Toxic; MIC (Enterococcus faecium): 64 µM (≈ 20.4 µg/mL)
CCCCCC[C@H]1CN[C@H]2C=C/C(=C\C=C\C(=O)O)[C@]23O[C@H]13 | 20% | inactive | 64 (≈ 19.4 µg/mL) | 50% | 36% | 64 (≈ 19.4 µg/mL) | 16.9 | > 128 | 64 (≈ 19.4 µg/mL) | inactive | Non-Toxic | inactive | 64 (≈ 19.4 µg/mL) | > 128 | 73% | > 128 | inactive | inactive | > 128 | 64 (≈ 19.4 µg/mL) | Activity (MDA-MB-231 [9]): Dose-dependent effect; Activity (RAW264.7 [8]): Non-Toxic; MIC (Enterococcus faecium): 64 µM (≈ 19.4 µg/mL)
